# Reference: PMC9425296 (Journal of the American Chemical Society, 2022)
# *1 amine or outer side, *2 acyl side, *3 side chain or, on linkers, in order; H or OH if unused. Where a SMILES comes first, the peptide text is derived from it. Bridges are numbered along the chain shown (N, C = ends). [ ]: non-standard residue; d: D form. X1 = O=C([C@@H]1C[C@H](SCc2cccc(C[*:3])c2)CN1[*:1])[*:2]
# Key:
# [1] = tested on: five human paralogs in the GABARAP/LC3 family (GABARAP, GABARAP-L1, GABARAP-L2, LC3A, LC3B); assay: FP binding across human LC3/GABARAP paralogs; details: fluorescein-tagged peptide
# Outline: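 Fluorescence polarization with N-terminally fluorescein-labelled peptides titrated against each recombinant protein (GABARAP, GABARAP-L1, GABARAP-L2, LC3A, LC3B). Kd values come from the FP binding data. Results are the average and standard error of the mean of three or more independent trials.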
# [2] = tested on: OVCAR8 cells (p62, LC3B, GABARAP); assay: Western blot of autophagy markers in OVCAR8 cells; format: cell-based; details: OVCAR8, 25 μM peptide plus 10 μM cisplatin, 48 h
smiles,measurement,setting,value
CC(C)C[C@H](NC(=O)[C@@H]1CSCc2cccc(c2)CS[C@H]2C[C@@H](C(=O)N[C@@H](Cc3ccc(O)cc3)C(=O)N[C@@H]([C@@H](C)O)C(=O)N[C@@H](Cc3c[nH]c4ccccc34)C(=O)N[C@@H](CCC(=O)O)C(=O)N1)N(C(=O)[C@H](C)NC(=O)[C@@H](N)CC(=O)O)C2)C(=O)N[C@@H](C)C(=O)N[C@@H](Cc1c[nH]c2ccccc12)C(=O)N1CCC[C@H]1C(N)=O [MP3-meta] (H-DA[X1]YTWECLAWP-NH2; thioether 3-8; N-terminus and C-terminus assumed),binding to GABARAP and GABARAPL1 (in words),[1],low-to-mid nanomolar range
same,"binding to GABARAP-L2, LC3A and LC3B (in words)",[1],mostly in the micromolar range
same,LC3B-I level compared to cells treated with cisplatin alone,[2],increased LC3B-I
